Experimental findings from ChEMBL document CHEMBL4725282, “Discovery of a Conformationally Constrained Oxazolidinone with Improved Safety and Efficacy Profiles for the Treatment of Multidrug-Resistant Tuberculosis” (J Med Chem, 2020) are described below.

SMILES strings stand for the structures. ≈ marks a conversion by molar mass, not a printed value.

In one data set the test system is HepG2. Description: Cytotoxicity against human HepG2 cells assessed as reduction in cell viability measured after 48 hrs by MTT assay. It counts as cell-based. To be noted: HepG2, 48 h. In outline: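 Cytotoxicity on Vero or HepG2 cells by MTT assay, run as previously reported.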
In general terms: Tetrazolium assays rely on reduction of a dye to a coloured formazan, in cell work by metabolically active cells.

A short description of data set [1]: MRT (0 to t) in Balb/c mouse at 25 mg/kg, po by LC-MS/MS analysis. The format is ADME, organism-based. To be noted: in vivo. In outline:
(§1)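 Female BALB/c mice (20–25 g), five per route. Oral dose 25 mg/kg in 0.5% carboxymethyl cellulose; i.v. dose 2.5 mg/kg in 10% DMSO/physiological saline. Blood sampled 5 min–72 h after p.o. and 2 min–48 h after i.v. Analyte quantified by LC/MS/MS (ESI positive, C18, isocratic methanol/water). Parameters from non-compartmental analysis.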

Data set [2] in a line: AUC (0 to t) in Balb/c mouse at 2.5 mg/kg, iv by LC-MS/MS analysis. The format is ADME, organism-based. On the set-up: dose 2.5 mg/kg. To be noted: in vivo. A digest of the protocol: as §1
A short description of data set [3]: AUC (0 to infinity) in Balb/c mouse at 25 mg/kg, po by LC-MS/MS analysis. To be noted: in vivo. It counts as ADME, organism-based. On the set-up: route oral, time infinity, dose 25 mg/kg. In outline:
as §1

Data set [4] in a line: Inhibition of human Nav1.5 expressed in CHO cells at -80 mV holding potential by whole-cell patch-clamp method. The format is cell-based. In outline: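 CHO cells expressing Nav1.5, whole-cell patch clamp. Extracellular saline with 132 mM NaCl, 10 mM HEPES, pH 7.35; KCl/EGTA/MgATP pipette solution. Holding potential -80 mV, 20 ms step to -10 mV. Final compound concentrations 0.3–30 μM, diluted from DMSO stocks.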
For orientation: The patch-clamp technique gives a direct electrical read-out from membranes.

Data set [5] is described as follows: MRT (0 to infinity) in Balb/c mouse at 25 mg/kg, po by LC-MS/MS analysis. To be noted: in vivo. The format is ADME, organism-based. A digest of the protocol:
as §1

The target in data set [6] is T1, Amine oxidase [flavin-containing] A (Homo sapiens, UniProt P21397).
T1 sequence (P21397 whole entry): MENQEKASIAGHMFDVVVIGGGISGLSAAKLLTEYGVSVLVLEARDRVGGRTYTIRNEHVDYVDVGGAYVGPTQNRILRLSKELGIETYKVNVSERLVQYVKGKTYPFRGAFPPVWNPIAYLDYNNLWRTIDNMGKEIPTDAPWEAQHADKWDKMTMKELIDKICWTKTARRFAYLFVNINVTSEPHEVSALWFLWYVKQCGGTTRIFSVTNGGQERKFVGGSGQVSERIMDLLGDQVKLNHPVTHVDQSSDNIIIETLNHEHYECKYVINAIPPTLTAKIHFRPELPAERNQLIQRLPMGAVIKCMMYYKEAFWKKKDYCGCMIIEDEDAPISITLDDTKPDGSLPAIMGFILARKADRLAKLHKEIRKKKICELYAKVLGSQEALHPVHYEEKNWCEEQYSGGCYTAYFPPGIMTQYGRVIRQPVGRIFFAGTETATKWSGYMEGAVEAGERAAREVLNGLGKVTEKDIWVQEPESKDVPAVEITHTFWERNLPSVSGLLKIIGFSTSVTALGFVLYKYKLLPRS
Description: Inhibition of recombinant human MAOA expressed in baculovirus infected insect cells using kynuramine as substrate measured after 20 mins by LC-MS/MS analysis. A digest of the protocol:
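Recombinant human MAO-A or MAO-B (50 μg/mL) in 100 mM potassium phosphate pH 7.4 with 5 mM MgCl2. Kynuramine substrate at 50 μM (MAO-A) or 25 μM (MAO-B). […] 4-Hydroxyquinoline formation measured by LC-MS/MS versus vehicle; IC50 derived.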

Data set [7] in a line: Stability in CD-1 mouse liver microsome at 1 uM measured after 30 mins in absence of NADPH by LC-MS/MS analysis. It counts as ADME. To be noted: microsomes, 0.5 h. In outline: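 Liver microsomes (male CD-1 mouse or pooled human), 1 mg/mL protein, compound 1 µM, 37°C with shaking. Started with 1 mM NADPH or run without cofactor. Quenched with ice-cold ACN/MeOH containing internal standard. Parent quantified by LC-MS/MS; 30 min concentration normalised to time zero.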
(In general: Liver microsomes are vesicles of endoplasmic reticulum, rich in cytochrome P450 enzymes.)

For data set [8], the system named is Mycobacterium tuberculosis. Description: Antitubercular activity against Mycobacterium tuberculosis H37Rv incubated for 7 days by microplate alamar blue assay. To be noted: 168 h, time 7 day. The format is functional. A digest of the protocol: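 MIC determined by microplate alamar blue assay (MABA) following a published protocol.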
A short description of data set [9]: AUC (0 to infinity) in Balb/c mouse at 2.5 mg/kg, iv by LC-MS/MS analysis. To be noted: in vivo. The format is ADME, organism-based. On the set-up: time infinity, route intravenous, dose 2.5 mg/kg. In outline:
as §1

Data set [10] is described as follows: MRT (0 to infinity) in Balb/c mouse at 2.5 mg/kg, iv by LC-MS/MS analysis. The format is ADME, organism-based. To be noted: in vivo. In outline: as §1
A short description of data set [11]: MRT (0 to t) in Balb/c mouse at 2.5 mg/kg, iv by LC-MS/MS analysis. The format is ADME, organism-based. To be noted: in vivo. In outline:
as §1

The nature of data set [12]: Inhibition of mitochondrial protein synthesis in rat H9c2 cells measured after 5 days by ELISA. The format is cell-based. To be noted: H9c2, 120 h. In outline:
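H9C2 cells in DMEM with 10% FBS, seeded 1500/well. After 18 h, compound added at final 0.03–200 μM (3-fold series), then 5 days at 37 °C, 5% CO2; 0.5% DMSO negative control. MPS inhibition read by MitoBiogenesis In-Cell ELISA; IC50 calculated.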

The nature of data set [13]: Mutagenicity in Salmonella typhimurium TA98 up to 1000 ug measured after 48 to 72 hrs in absence of S9 fraction by Ames test. It counts as toxicity. To be noted: salmonella enterica subsp. enterica serovar typhimurium, dose <=1000 µg, time 48-72 hrs. A digest of the protocol: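 Mini-Ames, plate incorporation in 6-well format. Bacteria, compound (DMSO vehicle, top 1000 µg/well), and 10% S9 mix or PBS were mixed into molten agar at 45°C and poured over minimal agar, then incubated 37°C for 48-72 h. Revertants were counted manually and the background lawn inspected. A result is positive at ≥2-fold the mean vehicle revertants with a dose-related increase.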

Data set [14] in a line: Terminal half life in Balb/c mouse at 25 mg/kg, po by LC-MS/MS analysis. The format is ADME, organism-based. To be noted: in vivo, read-out: beta t1/2 (converted). A digest of the protocol:
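Female BALB/c mice, 20-25 g, five per route. Dosed 25 mg/kg p.o. in 0.5% carboxymethyl cellulose or 2.5 mg/kg i.v. in 10% DMSO/saline. Blood sampled 5 min-72 h (p.o.) or 2 min-48 h (i.v.), quantified by LC/MS/MS with ESI+. Parameters by non-compartmental analysis; F = (AUCpo×dose_iv)/(AUCiv×dose_po)×100%.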

Data set [15] can be described thus: Toxicity in female Sprague-Dawley rat assessed as change in hematocrit level at 150 mg/kg/day, po administered for 4 weeks followed by 2 week recovery period (Rvb =41.1 +/- 1.4 %). The format is organism-based. To be noted: in vivo, 672 h.
Data set [16] in a line: Half life in Sprague-Dawley rat hepatocytes at 2 uM by LC-MS/MS analysis. It counts as ADME, cell-based, Hepatocyte. In outline: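 Hepatocytes (male CD-1 mouse, male SD rat, male beagle dog, male cynomolgus monkey, pooled human), final 1 μM compound and 1 million cells/mL, made by mixing 2 μM compound with 2 million cells/mL. Incubated at 37 °C in a CO2 incubator; sampled at 0, 15, 30, 60, 90 and 120 min. Quenched with methanol/ACN containing 0.1% formic acid. Parent remaining measured by LC-MS/MS.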

Turning to `CC(=O)NC[C@@H]1OC(=O)N2c3cc(F)c(N4CC[S+]([O-])CC4)cc3OC[C@@H]12`, the 50% inhibitory concentration (IC50) (commonly the concentration that gives 50% inhibition) is more than 64 µg/mL with HepG2, more than 30 µM in data set [4], more than 100 µM in data set [6] and 60.6 µM in data set [12]. In addition, the MRT last (in general, a mean duration of stay, worked out from the concentration-time curve) in data set [1] turned out to be 9.83 h; in [11], 3.52 h. Also, the AUC(0-t) (as a rule, the area under the concentration-time curve up to a stated or last time point) in data set [2] turned out to be 443 ng·h/mL. In addition, the AUC(0-inf) – broadly, the area under the concentration-time curve extrapolated to infinity – was 9020 ng·h/mL in data set [3] and 592 ng·h/mL in data set [9]. Besides, the MRT inf (in general, a mean duration of stay, worked out from the concentration-time curve) was 10.8 h in data set [5] and 6.22 h in [10]. The Stabilty result in data set [7] was “Stable”. Further, the MIC – broadly, the least concentration at which growth counts as inhibited – in data set [8] (Mycobacterium tuberculosis, H37Rv, read-out: MIC) is 0.44 µg/mL (≈ 1.11 µM). The Activity result in data set [13] is given as “Non-Toxic”. For the same compound, the half-life in [14] was 6.28 h.

Take `CC(=O)NC[C@@H]1OC(=O)N2c3cc(F)c(N4CCSCC4)cc3OC[C@@H]12`: the IC50 is more than 64 µg/mL in the data set with HepG2, more than 30 µM in data set [4], 44.8 µM in data set [6] and more than 100 µM in data set [12]. Also, the MRT last worked out at 7.59 h in data set [1] and 0.54 h in [11]. The area under the curve AUC(0-t) in [2] amounted to 1160 ng·h/mL. In addition, the Activity is listed as 37.4% in [15] and “Non-Toxic” in data set [13]. Moreover, the AUC(0-inf) in [3] came to 7620 ng·h/mL; in [9], 1190 ng·h/mL. Further, the half-life at 2 µM in data set [16] stood at 1.67 h. In addition, the MRT inf in data set [5] came out at 15.2 h; in data set [10] it was 0.691 h. Also, the Stabilty result in data set [7] is listed as “Stable”. The compound also yielded an MIC in data set [8] of 0.03 µg/mL (≈ 0.0787 µM). Besides, the half-life in data set [14] is 14.7 h.
